ChEMBL document CHEMBL1152214, “Synthesis and immunostimulatory properties of the phosphorothioate analogues of cdiGMP” (Bioorg Med Chem Lett, 2008)
Calls of active or inactive are those of the source.

What was measured:
Assay type in all cases: functional, organism-based
Mus musculus [1] = species on record: Mus musculus; assay: Induction of GM-CSF secretion in C57BL/6 mouse
In short: (§1)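 Mice dosed by intranasal instillation and killed after 24 h; bronchoalveolar lavage collected five times with PBS plus 3 mM EDTA; lavage fluid measured for a panel of 21 chemokines and cytokines.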

Mus musculus [2] = species on record: Mus musculus; assay: Induction of IL1-beta secretion in C57BL/6 mouse; in short: as §1
Mus musculus [3] = species on record: Mus musculus; assay: Induction of VEGF secretion in C57BL/6 mouse; in short: as §1
Mus musculus [4] = species on record: Mus musculus; assay: Induction of TNFalpha secretion in C57BL/6 mouse; in short: as §1
Mus musculus [5] = species on record: Mus musculus; assay: Immunostimulatory activity in C57BL/6 mouse assessed as recruitment of inflammatory cells into bronchoalveolar spaces; details: Lung
In short: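 Compound given to mice by intranasal instillation; animals killed 24 h later and lungs lavaged five times with PBS containing 3 mM EDTA; total and differential inflammatory cell counts determined in the bronchoalveolar lavage.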

Mus musculus [6] = species on record: Mus musculus; assay: Induction of IL-13 secretion in C57BL/6 mouse; in short: as §1
Mus musculus [7] = species on record: Mus musculus; assay: Induction of MIP-1beta secretion in C57BL/6 mouse; in short: as §1
Mus musculus [8] = species on record: Mus musculus; assay: Induction of IL-17 secretion in C57BL/6 mouse; in short: as §1
Mus musculus [9] = species on record: Mus musculus; assay: Induction of KC secretion in C57BL/6 mouse; in short: as §1
Mus musculus [10] = species on record: Mus musculus; assay: Induction of RNATES secretion in C57BL/6 mouse; in short: as §1
Mus musculus [11] = species on record: Mus musculus; assay: Induction of IL-6 secretion in C57BL/6 mouse; in short: as §1
Mus musculus [12] = species on record: Mus musculus; assay: Induction of IL-3 secretion in C57BL/6 mouse; in short: as §1
Mus musculus [13] = species on record: Mus musculus; assay: Induction of IL-9 secretion in C57BL/6 mouse; in short: as §1
Mus musculus [14] = species on record: Mus musculus; assay: Induction of MCP-1 secretion in C57BL/6 mouse; in short: as §1
Mus musculus [15] = species on record: Mus musculus; assay: Induction of IL-10 secretion in C57BL/6 mouse; in short: as §1
Mus musculus [16] = species on record: Mus musculus; assay: Induction of IL-12(p40) secretion in C57BL/6 mouse; in short: as §1
Mus musculus [17] = species on record: Mus musculus; assay: Induction of IL-2 secretion in C57BL/6 mouse; in short: as §1
Mus musculus [18] = species on record: Mus musculus; assay: Induction of IL-5 secretion in C57BL/6 mouse; in short: as §1
Mus musculus [19] = species on record: Mus musculus; assay: Induction of IL-4 secretion in C57BL/6 mouse; in short: as §1
Mus musculus [20] = species on record: Mus musculus; assay: Induction of IL-1alpha secretion in C57BL/6 mouse; in short: as §1
Mus musculus [21] = species on record: Mus musculus; assay: Induction of IFN-gamma secretion in C57BL/6 mouse; in short: as §1

Measured: Activity

Nc1nc2ncn([C@@H]3O[C@@H]4COP(=O)(O)O[C@@H]5[C@H](O)[C@@H](n6cnc7nc(N)[nH]c(=O)c76)O[C@H]5COP(=O)(O)O[C@H]4[C@H]3O)c2c(=O)[nH]1
inactive: Mus musculus [1] | Mus musculus [3] | Mus musculus [6] | Mus musculus [8] | Mus musculus [12] | Mus musculus [13] | Mus musculus [15] | Mus musculus [17] | Mus musculus [18] | Mus musculus [19] | Mus musculus [20] | Mus musculus [21]
active: Mus musculus [2] Dose-dependent effect | Mus musculus [4] Dose-dependent effect | Mus musculus [5] Dose-dependent effect | Mus musculus [7] Dose-dependent effect | Mus musculus [9] Dose-dependent effect | Mus musculus [10] Dose-dependent effect | Mus musculus [11] Dose-dependent effect | Mus musculus [14] Dose-dependent effect | Mus musculus [16] Dose-dependent effect
